Laboratory results from ChEMBL document CHEMBL1649438, “Activities of ceftobiprole and other cephalosporins against extracellular and intracellular (THP-1 macrophages and keratinocytes) forms of methicillin-susceptible and methicillin-resistant Staphylococcus aureus” (Antimicrob Agents Chemother, 2009).
Converted amounts (≈) assume the structure as drawn.

What was measured:
[1] = test system: Staphylococcus aureus; test: Bacteriostatic activity against methicillin-susceptible Staphylococcus aureus ATCC 11632 infected in human THP-1 cells assessed as change in bacterial count after 24 hrs at pH 5.5; format: functional
Outline: (§1)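 Human THP-1 macrophage-like cells were infected with S. aureus to a postphagocytosis inoculum of 1.5 × 10^6 to 3.0 × 10^6 CFU/mg cell protein. Cells were then exposed 24 h to increasing extracellular antibiotic concentrations. Response was the log10 CFU change per mg protein from the postphagocytosis inoculum, n = 3. A Hill function was fitted on log-transformed axes. E0 and Emax were extrapolated to infinitely low and high concentrations. Cs was read by graphical interpolation. Concentrations were expressed as multiples of the broth MIC at pH 5.5 or pH 7.4.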

[2] = test system: Staphylococcus aureus; test: Bacteriostatic activity against hospital-acquired vancomycin-intermediate Staphylococcus aureus NRS126 infected in human THP-1 cells assessed as change in bacterial count after 24 hrs at pH 7.4; format: functional
Outline: (§2)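 THP-1 macrophages infected as described previously, with a postphagocytosis inoculum of 1.5 × 10⁶ to 3.0 × 10⁶ CFU/mg cell protein. Cells were exposed 24 h to increasing extracellular antibiotic concentrations. Response is the change in log10 CFU/mg protein from the inoculum (n = 3), fitted to a Hill function. E0 and Emax were extrapolated to infinitely low and high concentrations. EC50 and static concentration (graphical interpolation) are expressed as multiples of the broth MIC at pH 5.5 or 7.4.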

[3] = test system: Staphylococcus aureus; test: Antimicrobial activity against hospital-acquired methicillin-resistant Staphylococcus aureus ATCC 33592 infected in human THP-1 cells assessed as bacterial count per mg of cell protein at low extracellular compound concentration after 24 hrs; format: functional; outline: as §2
[4] = test system: Staphylococcus aureus; test: Antimicrobial activity against Panton-valentine leucocidin-positive community-acquired methicillin-resistant Staphylococcus aureus N4090440 infected in human THP-1 cells assessed as bacterial count per mg of cell protein at low extracellular compound concentration after 24 hrs at pH 5.5; format: functional; conditions: pooled result: one value given for 6 cell lines, strains, targets or settings
Outline: (§3)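 THP-1 human macrophages infected with S. aureus (postphagocytosis inoculum 1.5 × 10^6 to 3.0 × 10^6 CFU/mg cell protein), then incubated 24 h with increasing extracellular antibiotic concentrations. Change in log10 CFU/mg cell protein from the postphagocytosis inoculum, n = 3. Hill function fitted on log-transformed data. Low-concentration value (E0) and high-concentration value (Emax) are extrapolated. Where a pH is given, concentrations are expressed as multiples of the broth MIC at that pH.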

[5] = test system: Staphylococcus aureus; test: Antimicrobial activity against hospital-acquired vancomycin-resistant Staphylococcus aureus VRS1 infected in human THP-1 cells assessed as bacterial count per mg of cell protein at low extracellular compound concentration after 24 hrs; format: functional; outline: as §2
[6] = test system: Staphylococcus aureus; test: Antimicrobial activity against hospital-acquired vancomycin-intermediate Staphylococcus aureus NRS126 infected in human THP-1 cells assessed as bacterial count per mg of cell protein at low extracellular compound concentration after 24 hrs at pH 5.5; format: functional; outline: as §2
[7] = test system: Staphylococcus aureus; test: Antimicrobial activity against Panton-valentine leucocidin-positive community-acquired methicillin-resistant Staphylococcus aureus N4090440 infected in human THP-1 cells assessed as bacterial count per mg of cell protein at high extracellular compound concentration after 24 hrs at pH 5.5; format: functional; outline: as §3
[8] = test system: Staphylococcus aureus; test: Antimicrobial activity against hospital-acquired vancomycin-resistant Staphylococcus aureus VRS1 infected in human THP-1 cells assessed as change in bacterial count after 24 hrs at pH 7.4; format: functional, cell-based; conditions: VRS1, THP-1, 24 h; outline: as §2
[9] = test system: Staphylococcus aureus; test: Ratio of MIC for beta-lactamase-negative methicillin-susceptible Staphylococcus aureus ATCC 25923 by microdilution method at pH 7.4 to ratio of MIC for beta-lactamase-negative methicillin-susceptible Staphylococcus aureus ATCC 25923 by microdilution method at pH 5.5; format: functional
Outline: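 MICs were measured by broth microdilution, with the broth adjusted to pH 7.4 or pH 5.5 before inoculation. pH was confirmed at the end of the assay to within ±0.1 unit. The value is the fold decrease in MIC between pH 7.4 and pH 5.5.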

[10] = test system: Staphylococcus aureus; test: Antimicrobial activity against methicillin-susceptible Staphylococcus aureus NRS52 infected in human THP-1 cells assessed as bacterial count per mg of cell protein at high extracellular compound concentration after 24 hrs at pH 7.4; format: functional; outline: as §1
[11] = test system: Staphylococcus aureus; test: Bacteriostatic activity against Panton-valentine leucocidin-positive community-acquired methicillin-resistant Staphylococcus aureus N4042228 infected in human THP-1 cells assessed as change in bacterial count after 24 hrs at pH 5.5; format: functional; outline: as §2
[12] = test system: Staphylococcus aureus; test: Bacteriostatic activity against methicillin-susceptible Staphylococcus aureus NRS52 infected in human THP-1 cells assessed as change in bacterial count after 24 hrs at pH 7.4; format: functional; outline: as §1
[13] = test system: Staphylococcus aureus; test: Antimicrobial activity against Panton-valentine leucocidin-positive community-acquired methicillin-resistant Staphylococcus aureus N4042228 infected in human THP-1 cells assessed as bacterial count per mg of cell protein at low extracellular compound concentration after 24 hrs; format: functional; outline: as §3
[14] = test system: Staphylococcus aureus; test: Antimicrobial activity against methicillin-susceptible Staphylococcus aureus ATCC 11632 infected in human THP-1 cells assessed as change in bacterial count after 24 hrs; format: functional, organism-based; conditions: ATCC 11632, THP-1, 24 h; outline: as §2
[15] = test system: Staphylococcus aureus; test: Antimicrobial activity against Panton-valentine leucocidin-positive community-acquired methicillin-resistant Staphylococcus aureus STA 44 infected in human THP-1 cells assessed as bacterial count per mg of cell protein at high extracellular compound concentration after 24 hrs; format: functional; outline: as §3
[16] = test system: Staphylococcus aureus; test: Antimicrobial activity against Panton-valentine leucocidin-positive community-acquired methicillin-resistant Staphylococcus aureus NRS192 infected in human THP-1 cells assessed as change in bacterial count after 24 hrs at pH 5.5; format: functional, organism-based; conditions: NRS192, THP-1, 24 h; outline: as §3
[17] = test system: Staphylococcus aureus; test: Bacteriostatic activity against hospital-acquired vancomycin-intermediate Staphylococcus aureus NRS18 infected in human THP-1 cells assessed as change in bacterial count after 24 hrs at pH 5.5; format: functional
Outline: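 Human THP-1 macrophage-like cells were infected with S. aureus; the post-phagocytosis inoculum was 1.5 × 10^6 to 3.0 × 10^6 CFU/mg cell protein. Cells were exposed 24 h to increasing extracellular drug levels. Change in log10 CFU/mg protein from the inoculum was fitted to a Hill function (n = 3). Static concentration was read by graphical interpolation, as a multiple of the pH 5.5 broth MIC.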

[18] = test system: Staphylococcus aureus; test: Antimicrobial activity against methicillin-susceptible Staphylococcus aureus NRS52 infected in human THP-1 cells assessed as bacterial count per mg of cell protein at low extracellular compound concentration after 24 hrs; format: functional; outline: as §1
[19] = test system: Staphylococcus aureus; test: Antimicrobial activity against hospital-acquired vancomycin-intermediate Staphylococcus aureus NRS126 infected in human THP-1 cells assessed as bacterial count per mg of cell protein at high extracellular compound concentration after 24 hrs at pH 7.4; format: functional; outline: as §2
[20] = test system: Staphylococcus aureus; test: Antimicrobial activity against methicillin-susceptible Staphylococcus aureus […] infected in human THP-1 cells assessed as bacterial count per mg of cell protein at high extracellular compound concentration after 24 hrs at pH 7.4; format: functional; outline: as §1

Nc1nc(/C(=N/O)C(=O)N[C@@H]2C(=O)N3C(C(=O)O)=C(/C=C4\CCN([C@@H]5CCNC5)C4=O)CS[C@H]23)ns1 [CEFTOBIPROLE]
Activity [1]: 1.19 × MIC | Activity [2]: 0.74 ×MIC | log10cfu [3]: 2.58 | log10cfu [4]: 2.78 | log10cfu [5]: 2.57 | log10cfu [6]: 2.63 | log10cfu [7]: -1.02 | EC50 [8]: 0.28 ×MIC | fold change (FC) [9]: 2 | log10cfu [10]: -1.04 | Activity [11]: 1.45 × MIC | Activity [12]: 0.6 ×MIC | log10cfu [13]: 3.45 | EC50 [14]: 0.205 µg/mL (≈ 0.383 µM) | log10cfu [15]: -1.02 | EC50 [16]: 0.54 × MIC | Activity [17]: 1.97 × MIC | log10cfu [18]: 2.89 | log10cfu [19]: -0.99 | log10cfu [20]: -1.04
